Measurements as given in ChEMBL document CHEMBL4513216, “Probing the Open Global Health Chemical Diversity Library for Multistage-Active Starting Points for Next-Generation Antimalarials” (ACS Infect Dis, 2020).

Experiment: Toxicity liver stage against HepG2, at 10uM
Format: cell-based
Parameters: test concentration 10 uM, cell line HepG2-A16-CD81EGFP
Settings: human, HepG2-A16-CD81EGFP cells; read-out: INHIBITION
How it was run: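 Uninfected HepG2-A16-CD81EGFP cells, 3 × 10^3 per well, 1536-well, plated on prespotted compound at 10 μM final, parasite-free screening media added to match infected plates; puromycin 10 μM positive, DMSO 0.5% negative; run in parallel with 48 h PbLuc assay at 37 °C, 5% CO2; viability by CellTiter-Glo luminescence, normalized to controls.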

With `Cc1ccc2[nH]c3c(c2c1)CN(C(=O)CN(C)CC1OCCO1)CC3` as the compound, how does the cytotoxicity at 10 µM read?
Its cytotoxicity at 10 µM is 6.5%.

Which cytotoxicity at 10 µM does the source give for `Cc1cc(CN2CCN3C[C@H](c4ccccc4)[C@@H](CO)[C@H]3C2)on1` here?
The cytotoxicity at 10 µM was 7.66%.

Which cytotoxicity at 10 µM does the source give for `COc1ccc(C2CC(=O)Oc3cc(C)[nH]c(=O)c32)cc1O` (stereo unspecified) here?
Its cytotoxicity at 10 µM is -4.47%.

For `CN(C)S(=O)(=O)c1ccc(-c2nc(C#N)c(NC3CC3)o2)o1`, which cytotoxicity at 10 µM is on record?
Its cytotoxicity at 10 µM is -18.4%.

For `CC(=O)N1CCc2ncc(CNC(=O)C3CCC3)n2CC1`, which cytotoxicity at 10 µM is on record?
The cytotoxicity at 10 µM was 7.48%.

For `Cc1c[nH]nc1C1CCCN1Cc1ccncc1` (stereo unspecified), which cytotoxicity at 10 µM is on record?
The cytotoxicity at 10 µM was 13.1%.

With `CNc1cc(C2CCN2c2ncccn2)nc(C)n1` (stereo unspecified) as the compound, how does the cytotoxicity at 10 µM read?
The cytotoxicity at 10 µM was 1.72%.

For `CCCNC(=O)Nc1ncc(-c2cccnc2)s1`, which cytotoxicity at 10 µM is on record?
Its cytotoxicity at 10 µM is 3.11%.

Which cytotoxicity at 10 µM does the source give for `COCCN1CCC(c2nc3cc(C)ccc3[nH]2)CC1` here?
The cytotoxicity at 10 µM was -0.621%.

For `Cc1cccc(NC(=O)c2cncc(C3CCNCC3)n2)n1`, which cytotoxicity at 10 µM is on record?
The cytotoxicity at 10 µM was 0.691%.

Which cytotoxicity at 10 µM does the source give for `NC1(CN2CCCCC2)CCCCC1` here?
The cytotoxicity at 10 µM was 1.46%.

Which cytotoxicity at 10 µM does the source give for `CNc1cc(C2CCCN(C(=O)c3ccc(=O)[nH]n3)C2)ccn1` (stereo unspecified) here?
The cytotoxicity at 10 µM was -11.8%.

With `O=C1CSc2ccc(C(=O)N3CCCC(n4ccnc4)C3)cc2N1` (stereo unspecified) as the compound, how does the cytotoxicity at 10 µM read?
The cytotoxicity at 10 µM was -8.44%.

Which cytotoxicity at 10 µM does the source give for `N#CCCN(CC1CCOC1)Cn1ccc(-c2ccccc2)n1` (stereo unspecified) here?
The cytotoxicity at 10 µM was -3.8%.

With `N#CCCN(CC1CCOC1)Cn1ccc(-c2cccs2)n1` (stereo unspecified) as the compound, how does the cytotoxicity at 10 µM read?
Its cytotoxicity at 10 µM is 10.9%.

With `CCN(CC)C(=O)N1CCN(CCc2ccncc2)CC1` as the compound, how does the cytotoxicity at 10 µM read?
The cytotoxicity at 10 µM was -38.9%.

For `Cc1ccc(C(=O)N2CCOc3nc(C)ccc32)c(F)c1`, which cytotoxicity at 10 µM is on record?
The cytotoxicity at 10 µM was -2.71%.

For `CCN1CCCN(S(=O)(=O)c2cnc3onc(C)c3c2)CC1`, which cytotoxicity at 10 µM is on record?
The cytotoxicity at 10 µM was 4.62%.

With `Cc1cc(CN2CCN(C(C)C)C(CCO)C2)[nH]n1` (stereo unspecified) as the compound, how does the cytotoxicity at 10 µM read?
Its cytotoxicity at 10 µM is 4.86%.

Which cytotoxicity at 10 µM does the source give for `COCCn1cnnc1CNc1cc(C)nc2c(C)c(C)nn12` here?
The cytotoxicity at 10 µM was -0.715%.

Which cytotoxicity at 10 µM does the source give for `Cc1cc(N[C@H]2CCCC[C@@H]2O)n2nccc2n1` here?
The cytotoxicity at 10 µM was -1.42%.

Which cytotoxicity at 10 µM does the source give for `COc1cccc(CN2CCN(CC(C)C)C(=O)C2C)c1O` (stereo unspecified) here?
Its cytotoxicity at 10 µM is 2.02%.

With `COC(=O)c1cccc(S(=O)(=O)NC(=O)COC2CCCC2)c1` as the compound, how does the cytotoxicity at 10 µM read?
Its cytotoxicity at 10 µM is -1.03%.

With `Cc1cnn(C2CN(Cc3nc(-c4ccsc4)no3)C2)c1` as the compound, how does the cytotoxicity at 10 µM read?
Its cytotoxicity at 10 µM is -3.88%.

For `CCc1nc(CNc2ccc(C(=O)N3CCSCC3)cc2C)no1`, which cytotoxicity at 10 µM is on record?
The cytotoxicity at 10 µM was -6.99%.

Which cytotoxicity at 10 µM does the source give for `Cc1cc(CN(C)C2CCCN(c3cccnn3)C2)no1` (stereo unspecified) here?
The cytotoxicity at 10 µM was -2.45%.

Which cytotoxicity at 10 µM does the source give for `O=C(NCC1COC2(CCOCC2)O1)c1csc(-c2cccc(Cl)c2)n1` (stereo unspecified) here?
Its cytotoxicity at 10 µM is -10.7%.

With `Cc1nc2cc(O)nn2c(C)c1CCC(=O)NCc1cc(Br)cs1` as the compound, how does the cytotoxicity at 10 µM read?
The cytotoxicity at 10 µM was -3.04%.

For `Cc1cc(C)c(CNC(=O)NCC(O)c2ccccc2)c(=O)[nH]1` (stereo unspecified), which cytotoxicity at 10 µM is on record?
The cytotoxicity at 10 µM was -10%.

For `NC(=O)CC1CCN(C(=O)NCc2ccc(-c3ccn[nH]3)cc2)CC1`, which cytotoxicity at 10 µM is on record?
The cytotoxicity at 10 µM was -2.38%.

With `CCCc1n[nH]c(C2CN(C(=O)c3ccc4c(c3)COC4)CCO2)n1` (stereo unspecified) as the compound, how does the cytotoxicity at 10 µM read?
Its cytotoxicity at 10 µM is -12.4%.

With `CCNc1cc2c(nn1)CCN(C(=O)Cc1c(C)nn(C)c1C)C2` as the compound, how does the cytotoxicity at 10 µM read?
The cytotoxicity at 10 µM was -8.25%.

Which cytotoxicity at 10 µM does the source give for `COc1cc(C(=O)NS(=O)(=O)c2ccc(C#N)cc2)ccc1C` here?
The cytotoxicity at 10 µM was -6.56%.

For `COc1ccc(C(=O)NS(=O)(=O)c2cccc(C#N)c2)cc1`, which cytotoxicity at 10 µM is on record?
Its cytotoxicity at 10 µM is -2.97%.

Which cytotoxicity at 10 µM does the source give for `CCc1ncncc1C(=O)N1CCN(Cc2cscn2)CC1` here?
Its cytotoxicity at 10 µM is 0.512%.

With `Cc1nc2cc(=O)[nH]n2c(C)c1CC(=O)NCc1ccoc1` as the compound, how does the cytotoxicity at 10 µM read?
Its cytotoxicity at 10 µM is -10.4%.

For `Cc1cnn(CC2CCCN2C(=O)c2cnc(-c3ccco3)s2)c1` (stereo unspecified), which cytotoxicity at 10 µM is on record?
The cytotoxicity at 10 µM was -7.43%.

With `CC(C(=O)N1CCCN(c2ncccc2C#N)CC1)n1ccnc1` (stereo unspecified) as the compound, how does the cytotoxicity at 10 µM read?
Its cytotoxicity at 10 µM is -2.6%.

With `COCC(=O)NC(C)Cc1cccc(OC)c1` (stereo unspecified) as the compound, how does the cytotoxicity at 10 µM read?
Its cytotoxicity at 10 µM is -10.6%.

Which cytotoxicity at 10 µM does the source give for `CCCc1noc(CCC(=O)N2CCCC2c2noc(C3CC3)n2)n1` (stereo unspecified) here?
The cytotoxicity at 10 µM was -9.98%.

With `CCOc1ccnc(N2CCN(C(=O)c3cn[nH]c3CC)CC2)n1` as the compound, how does the cytotoxicity at 10 µM read?
The cytotoxicity at 10 µM was -6.69%.

Which cytotoxicity at 10 µM does the source give for `N[C@@H](Cc1ccccc1)c1nnc(S(=O)(=O)Cc2ccc(Cl)cc2)o1` here?
The cytotoxicity at 10 µM was 14.2%.

Which cytotoxicity at 10 µM does the source give for `CNC(=O)CN1CC[C@H]2CN(C(=O)c3ccoc3)C[C@H]2C1` here?
Its cytotoxicity at 10 µM is -2.8%.

Which cytotoxicity at 10 µM does the source give for `COCC(=O)N1Cc2ccnn2CC(COCCN(C)C)C1` (stereo unspecified) here?
Its cytotoxicity at 10 µM is 6.82%.

For `Cc1noc(C)c1CN1CCCC2(C1)CN(c1nccs1)CCO2` (stereo unspecified), which cytotoxicity at 10 µM is on record?
The cytotoxicity at 10 µM was 8.47%.

With `Fc1ccc(CN2CCC3(CC2)CC(c2cccnc2)CO3)cc1` (stereo unspecified) as the compound, how does the cytotoxicity at 10 µM read?
The cytotoxicity at 10 µM was -4.85%.
